Sampled rows, rich in hits. Any-hit rate of the full collection: about 2.7%.
PAFAH1B3 inh: PAFAH1B3 enzyme inhibitors, primary screen, biochemical, fluorescence polarization, human | Platelet-activating factor acetylhydrolase IB subunit alpha1 (Homo sapiens), Q15102 | recombinant PAFAH1B3, FP-rhodamine probe | inhibition, % at 3.39 µM | 0.28% of 340,000 active | AID 492972, 2010;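 active means inhibition above the screen-wide average of all tested compounds plus 3 SD, cut at about 25% in these data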
Target sequence (Q15102 whole entry, looked up): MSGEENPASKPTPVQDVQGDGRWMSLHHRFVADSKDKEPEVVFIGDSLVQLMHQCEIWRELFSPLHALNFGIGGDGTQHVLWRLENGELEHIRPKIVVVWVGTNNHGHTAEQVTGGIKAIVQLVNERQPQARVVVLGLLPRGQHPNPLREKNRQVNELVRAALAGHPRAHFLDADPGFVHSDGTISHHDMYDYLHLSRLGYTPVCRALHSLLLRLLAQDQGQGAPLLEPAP
ARFGAP1 inhibitor: inhibitors of rat ARFGAP1 GAP activity, primary screen, biochemical, fluorescence polarization, GDP tracer; ADP-ribosylation factor GTPase-activating protein 1 (Rattus norvegicus), Q62848; Arfgap1-stimulated ARF1 GTP hydrolysis, GDP FP detection; inhibition, % at 16.5 µM; 0.26% of 360,000 active;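 active means inhibition above a per-plate limit, mean inhibition of low control wells plus 3 SD, cut at about 25% in these data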
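System: truncated rat Arfgap1 GAP domain / Benchmarks: high control wells lacking Arfgap1, low control full reaction with DMSO / Times: compound-enzyme preincubation 20 min, reaction 120 min, detection 60 min, 25 °C / Repeats: one replicate per compound / Also added: human ARF1(Δ1-17)-GTP substrate / Measured by: Tracer-displacement fluorescence polarization with EDTA stop, 620/688 nm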
ASAP1 GAP inh: inhibitors of human ASAP1 ArfGAP activity, primary screen, biochemical, fluorescence polarization; Arf-GAP with SH3 domain, ANK repeat and PH domain-containing protein 1 (Homo sapiens), …; ASAP1-stimulated ARF1 GTP hydrolysis, GDP FP detection; inhibition, % at 16.5 µM; 0.19% of 360,000 active; AID 624377, 2012; in the data active means inhibition above about 25%
pPAFAH FP inh: pPAFAH enzyme inhibitors, primary screen, biochemical, fluorescence polarization, human; Platelet-activating factor acetylhydrolase (Homo sapiens), Q13093; recombinant pPAFAH, FP-rhodamine probe fluorescence polarization; inhibition, % at 3.39 µM; 1.5% of 330,000 active;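 active means inhibition above the mean inhibition across the screen plus 3 SD, cut at about 25% in these data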;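 further: inhibitors block binding of the rhodamine activity-based probe so polarization drops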
Target sequence (Q13093 whole entry, looked up): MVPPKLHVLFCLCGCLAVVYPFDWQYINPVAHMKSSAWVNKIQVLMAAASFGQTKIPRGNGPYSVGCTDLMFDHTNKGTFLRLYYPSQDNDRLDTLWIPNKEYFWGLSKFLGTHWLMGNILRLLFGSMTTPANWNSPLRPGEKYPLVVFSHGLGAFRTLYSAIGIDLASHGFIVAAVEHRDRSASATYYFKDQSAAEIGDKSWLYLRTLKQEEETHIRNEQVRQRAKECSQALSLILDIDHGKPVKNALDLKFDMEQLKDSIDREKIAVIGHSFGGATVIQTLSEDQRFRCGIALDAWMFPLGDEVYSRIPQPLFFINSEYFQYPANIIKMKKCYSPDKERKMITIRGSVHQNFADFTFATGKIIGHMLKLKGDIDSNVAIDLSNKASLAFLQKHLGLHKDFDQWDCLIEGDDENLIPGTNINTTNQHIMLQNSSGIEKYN
PAFAH1B2 FP inh: PAFAH1B2 enzyme inhibitors, primary screen, biochemical, fluorescence polarization, human; inhibition, % at 3.39 µM; 1.2% of 340,000 active; recombinant PAFAH1B2, FP-rhodamine activity probe;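 active means inhibition above the mean of all tested compounds plus 3 SD, cut at about 24% in these data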
PAFAH2 FP inh: PAFAH2 enzyme inhibitors, primary screen, biochemical, fluorescence polarization, human; recombinant PAFAH2, FP-rhodamine activity probe; inhibition, % at 3.39 µM; 0.99% of 340,000 active; AID 492956, 2010;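 active means inhibition above the mean over all tested compounds plus 3 SD, cut at about 30% in these data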;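 further: inhibitors block probe labeling of enzyme so polarization drops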
PAFAH2 FP conf: PAFAH2 enzyme inhibitors, confirmation, biochemical, fluorescence polarization, human | shares compounds with PAFAH2 FP inh | recombinant PAFAH2, FP-rhodamine activity probe | inhibition, % at 3.39 µM | 65% of 2,300 active | AID 493030, 2011;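 active means mean inhibition over three repeats above a set limit taken from the earlier primary screen, cut at about 30% in these data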;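 further: inhibitor blocks binding of rhodamine activity probe so polarization falls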
Hits are given with their value; - = inactive; . = no result given.

SMILES | PAFAH1B3 inh | ARFGAP1 inhibitor | ASAP1 GAP inh | pPAFAH FP inh | PAFAH1B2 FP inh | PAFAH2 FP inh | PAFAH2 FP conf
CCc1nnc(NC(=O)CSc2nnc(-c3ccccc3NC(=O)c3ccccc3)o2)s1 | - | - | - | - | - | 34 | -
COC(=O)c1c(NC(=O)c2cccc(S(=O)(=O)N3CCN(C)CC3)c2)sc(C)c1C | - | - | - | - | - | 30 | -
O=C(COC(=O)/C=C/c1ccccc1)NC1CCCC1 | - | - | - | - | - | 84 | 74
COc1cc(C(=O)OCC(=O)NC2CCCCC2)cc(OC)c1OC | - | - | - | - | - | 41 | -
CC(C)(C)S(=O)(=O)c1cnc2c(S(=O)(=O)c3ccccc3)cnn2c1N | - | - | - | - | - | 30 | -
O=C(N[C@@H](Cc1cccnc1)C(=O)N1CCC[C@H]1C(=O)NC1CCCC1)c1ccccc1 | . | - | - | . | . | . | .
C=CCN1C[C@H](COC(=O)c2cccc(C)c2)Oc2cccc(F)c2S1(=O)=O | . | - | - | . | . | . | .
Cc1cc(C(=O)OCC(=O)NCc2ccc(Cl)cc2Cl)c(C)o1 | - | - | - | - | - | 37 | -
CCCN1C(=O)c2n[nH]c(C)c2C1c1ccc(Br)cc1 (stereo not drawn) | . | - | - | . | . | . | .
O=C(COC(=O)c1ccc2c(c1)OCCO2)Nc1ccc(F)cc1F | - | - | - | - | - | 77 | 62
COc1cccc(CN(C)[C@H]2C[C@H]3c4[nH]c5ccccc5c4CCN3C[C@H]2[C@H](C)O)c1OC | . | - | - | . | . | . | .
CC1CCCN(C(=O)Cn2nnc(-c3ccc(F)cc3)n2)C1 (stereo not drawn) | - | - | - | - | - | - | .
COc1cccc(/C=C/C(=O)OCC(=O)NCCc2ccccc2)c1 | - | - | - | - | - | 32 | -
CCn1c2ccccc2c2cc(NC(=O)C(C)C)ccc21 | - | - | - | - | - | - | .
O=C1NN(c2ccccc2)C(=O)/C1=C/c1ccc(-c2ccc(C(=O)O)cc2)o1 | - | - | - | - | - | 31 | -
COc1ccc(/C=C/C(=O)OCC(=O)Nc2cccc(C(C)=O)c2)cc1 | - | - | - | - | - | 90 | 81
N=C1C(c2ccccc2)=C(O)CN1c1cccc(S(N)(=O)=O)c1 | - | - | - | - | - | - | .
COc1cc(Cl)c(NS(=O)(=O)c2ccc(-c3ccc(=O)[nH]n3)o2)c(OC)c1 | - | - | - | - | - | 32 | -
CN(/N=C/c1cc([N+](=O)[O-])ccc1O)c1ccccc1 | - | - | - | - | - | 35 | 31
COc1ccc(COC(=O)c2ccc(S(=O)(=O)N3CCCCC3)cc2)cc1OC | - | - | - | - | - | - | .
O=C(COC(=O)C12CC3CC(CC(C3)C1)C2)NCc1ccccc1 | - | - | - | - | - | - | .
Nc1ccn([C@@H]2O[C@H](C(=O)N[C@H](Cc3ccccc3)C(=O)NCC(F)(F)F)[C@@H](O)[C@H]2O)c(=O)n1 | . | - | - | . | . | . | .
COC(=O)C1=C(C)N(Cc2ccc(F)cc2)C(=S)NC1c1cccc(OC)c1 (stereo not drawn) | . | - | - | . | . | . | .
NS(=O)(=O)c1ccc(NCCCn2ccnc2)c([N+](=O)[O-])c1 | - | - | - | - | - | - | .
CC1CC1C(=O)OCC(=O)Nc1ncc(Cl)cc1Cl (stereo not drawn) | - | - | - | - | - | 31 | -
SMILES | PAFAH1B3 inh | ARFGAP1 inhibitor | ASAP1 GAP inh | pPAFAH FP inh | PAFAH1B2 FP inh | PAFAH2 FP inh | PAFAH2 FP conf
CCC1CN(C(=O)NCc2ccc(C)cc2)c2cc(C)ccc2O1 (stereo not drawn) | - | - | - | . | - | - | .
Cc1ccccc1C(=O)N(C)[C@H]1C[C@H]2c3[nH]c4c(-c5ccccc5)cccc4c3CCN2C(=O)[C@H]1[C@H](C)O | . | - | - | . | . | . | .
Cc1ccc(NC(=O)COC(=O)/C=C/c2c(C)nn(-c3ccc(F)cc3)c2Cl)cc1F | - | - | - | - | - | 72 | 57
C[C@@H]1CCCCO[C@@H](CN(C)C(=O)Nc2ccccc2)[C@@H](C)CN([C@H](C)CO)C(=O)c2cc(NC(=O)NC3CCCCC3)ccc2O1 | . | - | - | . | . | . | .
Cc1cccc(NC(=O)c2ncn3c2C(=O)NC[C@H]3C)c1 | . | - | - | . | . | . | .
CCNC(=S)NNC(=O)c1cc(-c2cccc(OC)c2)nc2ccccc12 | - | - | - | - | - | - | .
OCCOCCN1CCN(C2=Nc3ccccc3Sc3ccccc32)CC1 | - | - | - | - | - | - | .
Cc1cc(C(=O)OCC(=O)NCc2ccccc2Cl)c(C)o1 | - | - | - | - | - | 51 | 50
COc1ccccc1Cc1c(-c2ccccc2)nc2c3ccccc3ccn12 | . | - | - | . | . | . | .
CN(C)S(=O)(=O)c1ccc2c(c1)nc(CCC(=O)NCC(=O)Nc1ccc(F)c(F)c1F)n2C | . | - | - | . | . | . | .
CC(NC(=O)COC(=O)C1CC1C)c1cccc(Cl)c1 (stereo not drawn) | - | - | - | - | - | 36 | -
COc1ccc(C[C@H]2CN3C(=NC[C@@H]3C(C)C)N2C[C@H](C)NC(=O)c2ccc(C)c(Br)c2)cc1 | - | - | - | - | - | - | .
CCCOc1ccccc1/C=C(\C#N)C(=O)Nc1cccnc1 | - | - | - | - | - | 40 | -
Cc1cc(C)cc(C(=O)OCC(=O)NC(=O)NC2CCCC2)c1 | - | - | - | - | - | - | .
N#C/C(=N\Nc1ccc(S(=O)(=O)N2CCOCC2)cc1)C(N)=S | - | - | - | - | - | - | .
CCOC(=O)c1c(NC(=O)CSc2nnc(N)s2)sc(C)c1-c1ccc(C)cc1 | - | - | - | - | - | - | .
Cc1ccc(O)c(NC(=O)Cc2ccc3ccccc3c2)c1 | - | - | - | - | - | 74 | 68
CC(=O)C1=C(C)N(Cc2ccc(F)cc2)C(=S)NC1c1ccc(Br)cc1 (stereo not drawn) | . | - | - | . | . | . | .
O=C(N/N=C/c1ccc(O)c(O)c1)N/N=C/c1ccc(O)c(O)c1 | - | - | - | . | - | 31 | -
COc1ccc(-c2nc3ccccc3c(=O)o2)cc1OC | - | - | - | - | - | 41 | 34
CN(C)c1nc2c(c(N)nn2-c2ccc(Cl)cc2)c(=O)o1 | - | - | - | - | - | 47 | 41
